From ChEMBL document CHEMBL4014308, “Amphiphilic Tobramycin-Lysine Conjugates Sensitize Multidrug Resistant Gram-Negative Bacteria to Rifampicin and Minocycline” (J Med Chem, 2017)
Activity calls are given as the source filed them. The rule behind the calls is not given here.

Key:
Staphylococcus aureus [1] = assay: Antibacterial activity against Staphylococcus aureus ATCC 29213 after 18 hrs by microtiter dilution assay; type: functional; conditions: ATCC 29213, 18 h
How it was run: (§1)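 Broth microdilution following CLSI guidelines. An overnight culture was adjusted to 0.5 McFarland in saline, then diluted 1:50 in Mueller-Hinton broth. This inoculum was added in equal volume to 2-fold serial dilutions of agent in MHB and incubated 18 h at 37 °C. MIC was the lowest concentration with no visible growth.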

Staphylococcus aureus [2] = assay: Antibacterial activity against methicillin resistant Staphylococcus aureus ATCC 33592 after 18 hrs by microtiter dilution assay; type: functional; conditions: ATCC 33592, 18 h; how it was run: as §1
Streptococcus pneumoniae = assay: Antibacterial activity against Streptococcus pneumoniae ATCC 49619 after 18 hrs by microtiter dilution assay; type: functional; conditions: ATCC 49619, 18 h
How it was run: (§2)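 Broth microdilution per CLSI. Overnight culture adjusted to 0.5 McFarland in saline, diluted 1:50 in Mueller-Hinton broth, and added to an equal volume of 2-fold serial compound dilutions in MHB. Incubated 18 h at 37 °C. MIC taken as the lowest concentration with no visible growth.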

Escherichia coli [3] = assay: Antibacterial activity against Escherichia coli ATCC 25922 after 18 hrs by microtiter dilution assay; type: functional; conditions: ATCC 25922, 18 h; how it was run: as §1
Escherichia coli [4] = assay: Antibacterial activity against gentamicin-resistant Escherichia coli isolate CAN-ICU 61714 after 18 hrs by microtiter dilution assay; type: functional; conditions: isolate CAN-ICU 61714, 18 h; how it was run: as §1
Pseudomonas aeruginosa [5] = assay: Antibacterial activity against Pseudomonas aeruginosa ATCC 27853 after 18 hrs by microtiter dilution assay; type: functional; conditions: ATCC 27853, 18 h; how it was run: as §2
Klebsiella pneumoniae = assay: Antibacterial activity against Klebsiella pneumoniae ATCC 13883 after 18 hrs by microtiter dilution assay; type: functional; conditions: ATCC 13883, 18 h; how it was run: as §2
Pseudomonas aeruginosa [6] = assay: Synergistic antibacterial activity against Pseudomonas aeruginosa PAO1 after 18 hrs in presence of moxifloxacin by checkerboard assay; type: functional; conditions: PAO1, 18 h
How it was run: (§3)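 Checkerboard in MHB: antibiotic diluted along one axis and adjuvant along the other (10 × 7 matrix). Inoculum was a 1:50 dilution in MHB of a 0.5 McFarland saline suspension; incubated 18 h at 37 °C. Each FIC = concentration in the no-growth well divided by the MIC alone; FIC index = sum of both FICs. ≤0.5 synergy, 0.5–4 no interaction, ≥4 antagonism.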

Pseudomonas aeruginosa [7] = assay: Synergistic antibacterial activity against Pseudomonas aeruginosa PAO1 after 18 hrs in presence of erythromycin by checkerboard assay; type: functional; conditions: PAO1, 18 h; how it was run: as §3
Pseudomonas aeruginosa [8] = assay: Synergistic antibacterial activity against Pseudomonas aeruginosa PAO1 after 18 hrs in presence of kanamycin A by checkerboard assay; type: functional; conditions: PAO1, 18 h; how it was run: as §3
Pseudomonas aeruginosa [9] = assay: Potentiation of meropenem-induced antibacterial activity against Pseudomonas aeruginosa PAO1 at 4 ug/ml after 18 hrs by checkerboard assay; type: functional
How it was run: (§4)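 Checkerboard in Mueller-Hinton broth: antibiotic serially diluted along one axis and adjuvant along the other (10 × 7 matrix). Inoculum from a 0.5 McFarland saline suspension diluted 1:50 in MHB; 18 h at 37 °C, then plate read. MIC is the lowest concentration with no growth. FIC of each agent is its concentration in a no-growth well divided by its MIC alone; FIC index is the sum of both. FIC index ≤0.5 counts as synergy.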

Pseudomonas aeruginosa [10] = assay: Potentiation of trimethoprim-induced antibacterial activity against Pseudomonas aeruginosa PAO1 at 4 ug/ml after 18 hrs by checkerboard assay; type: functional
How it was run: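 Checkerboard broth microdilution in MHB: antibiotic serially diluted along one axis, adjuvant along the other (10 × 7 matrix). Inoculum from 0.5 McFarland saline suspension diluted 1:50 in MHB; 18 h at 37 °C. MIC taken as lowest concentration with no growth. FIC per agent = combination MIC/MIC alone; FIC index = sum (≤0.5 synergy).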

Pseudomonas aeruginosa [11] = assay: Potentiation of minocycline-induced antibacterial activity against multidrug/extremely drug-resistant/colistin-susceptible Pseudomonas aeruginosa isolate 100036 at 4 ug/ml after 18 hrs by checkerboard assay; type: functional; how it was run: as §4
Pseudomonas aeruginosa [12] = assay: Potentiation of minocycline-induced antibacterial activity against multidrug/extremely drug-resistant/colistin-susceptible Pseudomonas aeruginosa isolate 101885 assessed as fold reduction in minocycline MIC at 4 ug/ml after 18 hrs by checkerboard assay relative to control; type: functional
How it was run: (§5)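 Checkerboard in Mueller-Hinton broth, 10 × 7 matrix, with the adjuvant held at 4 µg/mL. Inoculum from a 0.5 McFarland suspension diluted 1:50; 18 h at 37 °C. Antibiotic MIC (lowest concentration with no growth) with adjuvant is compared with the antibiotic MIC alone, giving a fold reduction.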

Pseudomonas aeruginosa [13] = assay: Potentiation of rifampicin-induced antibacterial activity against multidrug/extremely drug-resistant/colistin-resistant Pseudomonas aeruginosa isolate 91433 assessed as fold reduction in rifampicin MIC at 4 ug/ml after 18 hrs by checkerboard assay relative to control; type: functional; how it was run: as §5
Pseudomonas aeruginosa [14] = assay: Potentiation of rifampicin-induced antibacterial activity against multidrug/extremely drug-resistant/colistin-resistant Pseudomonas aeruginosa isolate 91433 at 4 ug/ml after 18 hrs by checkerboard assay; type: functional; how it was run: as §4
Acinetobacter baumannii [15] = assay: Antibacterial activity against multidrug-resistant Acinetobacter baumannii 110193 after 18 hrs by microtiter dilution assay; type: functional; conditions: Acinetobacter baumannii, 110193, 18 h; how it was run: as §1
Acinetobacter baumannii [16] = assay: Potentiation of minocycline-induced antibacterial activity against multidrug-resistant Acinetobacter baumannii AB027 at 4 ug/ml after 18 hrs by checkerboard assay; type: functional; how it was run: as §4
Pseudomonas aeruginosa [17] = assay: Induction of outer membrane permeabilization in Pseudomonas aeruginosa PAO1 at 32 ug/ml after 30 mins by CFDASE staining based fluorescence assay; type: functional
How it was run: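 Log-phase PAO1 washed in PBS, brought to OD600 0.5 and loaded with 100 µM CFDASE for 30 min at 37 °C, then washed. Cells were exposed to agent for 30 min at 37 °C and supernatant fluorescence read at 488/520 nm. Untreated cells were subtracted; 1% Triton X-100 served as positive control.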

Pseudomonas aeruginosa [18] = assay: Potentiation of minocycline-induced antibacterial activity against multidrug/extremely drug-resistant/colistin-susceptible Pseudomonas aeruginosa isolate P262-101856 infected in Galleria mellonella assessed as mortality at 12.5 to 37.5 mg/kg after 24 hrs relative to control; type: functional
How it was run: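 Galleria mellonella larvae (~250 mg, used within 7 days), 15 per group, injected with 10 µL XDR P. aeruginosa P262 suspension (1.0×10^3 CFU/mL in PBS). At 2 h, a single 10 µL injection of combination at 12.5 + 12.5, 25 + 25 or 37.5 + 37.5 mg/kg; PBS vehicle control. Kept at 37 °C and survival scored over 24 h.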

[19] = Cytotoxicity against human DU145 cells assessed as cell viability at 20 uM after 48 hrs by MTS assay relative to control; type: cell-based, DU-145; conditions: read-out: Activity
How it was run: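 DU145 and JIMT-1 grown in DMEM with 10% FBS and penicillin/streptomycin at 37 °C, 5% CO2. 7500–9000 cells/well were seeded for 24 h, then treated at 2.5–30 µM (final) for 48 h. MTS reagent (20% v/v) added for 4 h and OD read at 490 nm after blank subtraction; viability expressed relative to vehicle control.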

Compound `Cl.Cl.Cl.Cl.Cl.Cl.Cl.NCCCC[C@H](N)C(=O)N(CCCCCCCCCCCCO[C@@H]1[C@@H](O[C@H]2O[C@H](CO)[C@@H](O)[C@H](N)[C@H]2O)[C@H](N)C[C@H](N)[C@H]1O[C@H]1O[C@H](CN)[C@@H](O)C[C@H]1N)Cc1c2ccccc2c(Cl)c2ccccc12` has an MIC (Staphylococcus aureus [1]) of 8 µg/mL, an MIC (Staphylococcus aureus [2]) of 8 µg/mL and an MIC (Streptococcus pneumoniae) of 32 µg/mL. The MIC (Escherichia coli [3]) was 32 µg/mL, the MIC (Escherichia coli [4]) was 32 µg/mL and the MIC (Pseudomonas aeruginosa [5]) was 32 µg/mL. It also gave an MIC (Klebsiella pneumoniae) of 128 µg/mL, an MIC (Pseudomonas aeruginosa [6]) of 2 µg/mL and an MIC (Pseudomonas aeruginosa [7]) of 4 µg/mL. The MIC (Pseudomonas aeruginosa [8]) was 0.5 µg/mL, the “fractional inhibitory concentration index (FICI)” value (Pseudomonas aeruginosa [9]) was 2.031 and the “fractional inhibitory concentration index (FICI)” value (Pseudomonas aeruginosa [10]) was 0.126. The “fractional inhibitory concentration index (FICI)” value (Pseudomonas aeruginosa [11]) was 0.094, the “fold change (FC)” value (Pseudomonas aeruginosa [12]) was 16 and the “fold change (FC)” value (Pseudomonas aeruginosa [13]) was 8. The “fractional inhibitory concentration index (FICI)” value (Pseudomonas aeruginosa [14]) was 0.5, the MIC (Acinetobacter baumannii [15]) was 16 µg/mL and the “fractional inhibitory concentration index (FICI)” value (Acinetobacter baumannii [16]) was 0.258. The Activity (Pseudomonas aeruginosa [17]) was “Active”, the mortality (Pseudomonas aeruginosa [18]) was 100% and the viability at 48 h, 20 µM [19] was greater than 50%.
